Measured values taken from article PMC2912410 (Bioconjugate chemistry, 2010).
Entries after “also recorded” stand apart in the source; their conditions may differ.

How the values were obtained:
P2Y1 receptor = settings: competitive antagonist of the P2Y1 receptor; cited from earlier work
human platelets = assay: ADP-induced aggregation of human washed platelets; type: cell-based; settings: 1 μM, ADP 5 μM
Method in brief: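 Washed human platelets: donor blood spun 175×g, 15 min, 37 °C; platelet-rich plasma spun 1570×g, 15 min; pellet washed twice in Tyrode's (pH 7.3, 0.35% human serum albumin); resuspended 3×10^5/μL with 0.02 U/mL apyrase, kept at 37 °C. Extent measured as maximum curve height above baseline.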

hP2Y1 receptor = hP2Y1 receptor (Homo sapiens, UniProt P47900); assay: [125I]MRS2500 radioligand binding at hP2Y1 receptor in Sf9 insect cell membranes; settings: for binding to the P2Y1 receptor (in words): [125I]MRS2500 binding; for fold weaker in binding than shortest homologue 20: comparison of Ki values
hP2Y1 receptor, sequence (P47900 whole entry): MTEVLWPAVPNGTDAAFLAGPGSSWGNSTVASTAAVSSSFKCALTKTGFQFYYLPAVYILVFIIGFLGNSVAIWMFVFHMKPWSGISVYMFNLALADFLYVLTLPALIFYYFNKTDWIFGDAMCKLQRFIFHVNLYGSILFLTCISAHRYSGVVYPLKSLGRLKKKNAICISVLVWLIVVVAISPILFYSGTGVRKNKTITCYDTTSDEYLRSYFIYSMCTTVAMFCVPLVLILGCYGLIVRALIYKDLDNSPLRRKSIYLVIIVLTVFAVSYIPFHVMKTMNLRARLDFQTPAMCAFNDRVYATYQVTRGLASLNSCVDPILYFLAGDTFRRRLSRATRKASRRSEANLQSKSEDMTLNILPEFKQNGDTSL

Question: With CNc1ncnc2c1ncn2[C@H]1C[C@H](OP(=O)(O)O)[C@@H](COP(=O)(O)O)O1 [Compound 1, N^6-methyl-2′-deoxyadenosine-3′,5′-bisphosphate] as the compound, how does the Kb (P2Y1 receptor) read?
Answer: Its Kb is 102 nM.

Question: Which “inhibition of platelet aggregation (in words)” value (human platelets) does the source give for CNc1nc(I)nc2c1ncn2[C@H]1C[C@H](OP(=O)(O)O)[C@]2(COP(=O)(O)O)C[C@H]12 [Compound 2, (1′R,2′S,4′S,5′S)-4-(2-iodo-6-methylamino-purin-9-yl)-1-[(phosphato)-methyl]-2-(phosphato)-bicyclo[3.1.0]hexane] here?
Answer: The value was “completely inhibited aggregation”.

Question: Which “binding to the P2Y1 receptor (in words)” value (hP2Y1 receptor) does the source give for CNc1nc(C#CCCCC(=O)NCCNC(=O)CCCCCNC(=O)CCCCC2SCC3NC(=O)NC32)nc2c1ncn2[C@H]1C[C@H](OP(=O)(O)O)[C@]2(COP(=O)(O)O)C[C@H]12 (stereo partly drawn) [Compound 18, (1'R,2'S,4'S,5'S)-4-{2-[6-(6-Oxo-6-(2-(6-(5-(2-oxohexahydro-1H-thieno[3,4-d]imidazol-4-yl)pentanamido)hexanamido)ethylamino)hex-1-ynyl)]-6-methylaminopurin-9-yl}-1-[(phosphato)-methyl]-2-(phosphato)-bicyclo[3.1.0]hexane] here?
Answer: The value was “more potent in binding than the shorter analogue 17”.

Question: For CNc1nc(C#CCCCCc2cn(CCNC(C)=O)nn2)nc2c1ncn2[C@H]1C[C@H](OP(=O)(O)O)[C@]2(COP(=O)(O)O)C[C@H]12 [Compound 22, (1'R,2'S,4'S,5'S)-4-{2-[(6-(2-Acetamidoethyl)-1H-1,2,3-triazol-4-yl)-hex-1-yn-1-yl]-6-methylaminopurin-9-yl}-1-[(phosphato)-methyl]-2-(phosphato)-bicyclo[3.1.0]hexane], which “fold weaker in binding than shortest homologue 20” value (hP2Y1 receptor) is on record?
Answer: Its value is 20 – 30 fold.

Question: Which “fold weaker in binding than shortest homologue 20” value (hP2Y1 receptor) does the source give for CNc1nc(C#CCCCCCc2cn(CCNC(C)=O)nn2)nc2c1ncn2[C@H]1C[C@H](OP(=O)(O)O)[C@]2(COP(=O)(O)O)C[C@H]12 [Compound 23, (1'R,2'S,4'S,5'S)-4-{2-[(7-(2-Acetamidoethyl)-1H-1,2,3-triazol-4-yl)-hept-1-yn-1-yl]-6-methylaminopurin-9-yl}-1-[(phosphato)-methyl]-2-(phosphato)-bicyclo[3.1.0]hexane] here?
Answer: The value was 20 – 30 fold.

Question: With “(1'R,2'S,4'S,5'S)-4-{2-[(6-(6-(4-(Fluorosulfonyl)phenethylamino)-6-oxohex-1-ynyl)]-6-methylaminopurin-9-yl}-1-[(phosphato)-methyl]-2-(phosphato)-bicyclo[3.1.0]hexane [Compound 19]” as the compound, how does the “binding to the P2Y1 receptor (in words)” value (hP2Y1 receptor) read?
Answer: Its value is “not appreciably potent; also recorded: weak in binding”.

Question: For “(1'R,2'S,4'S,5'S)-4-{2-[(6-(6-Oxo-6-(2-(5-(2-oxohexahydro-1H-thieno[3,4-d]imidazol-4-yl)pentanamido)ethylamino)hex-1-ynyl)-1-propynyl]-6-methylaminopurin-9-yl}-1-[(phosphato)-methyl]-2-(phosphato)-bicyclo[3.1.0]hexane [Compound 17]”, which “binding to the P2Y1 receptor (in words)” value (hP2Y1 receptor) is on record?
Answer: Its value is “weak in binding”.
